From ChEMBL document CHEMBL3400011, “Canthinone alkaloids are novel protein tyrosine phosphatase 1B inhibitors” (Bioorg Med Chem Lett, 2015) come the findings set out here.

For assay [1], the species on record is Homo sapiens. Kind of assay: Ratio of inhibition rate for PTP1B (unknown origin) at 75 uM to inhibition rate for SHP2 (unknown origin) at 75 uM.
Assay [2] concerns the target Tyrosine-protein phosphatase non-receptor type 6 (Homo sapiens) (UniProt P29350). Kind of assay: Inhibition of SHP1 (unknown origin) assessed as inhibition rate at 75 uM.
For assay [3], the target named is T1, Tyrosine-protein phosphatase non-receptor type 1 (Homo sapiens) (UniProt P18031).
T1 sequence (whole entry): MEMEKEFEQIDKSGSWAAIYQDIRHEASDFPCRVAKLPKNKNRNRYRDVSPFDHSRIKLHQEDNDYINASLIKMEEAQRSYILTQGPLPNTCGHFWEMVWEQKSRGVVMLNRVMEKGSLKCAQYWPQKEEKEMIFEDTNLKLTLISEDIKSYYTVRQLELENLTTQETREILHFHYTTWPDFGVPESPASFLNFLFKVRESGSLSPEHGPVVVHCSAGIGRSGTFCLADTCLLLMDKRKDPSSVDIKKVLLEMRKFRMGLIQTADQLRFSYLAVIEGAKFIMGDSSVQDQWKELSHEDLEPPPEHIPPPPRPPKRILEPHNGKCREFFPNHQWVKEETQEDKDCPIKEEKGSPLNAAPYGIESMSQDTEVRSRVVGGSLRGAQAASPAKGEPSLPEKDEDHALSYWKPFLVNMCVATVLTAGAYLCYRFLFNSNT
Nature of the assay: Inhibition of PTP1B (unknown origin) assessed as inhibition rate at 75 uM.

Assay [4] is filed under the species Homo sapiens. Kind of assay: Ratio of inhibition rate for PTP1B (unknown origin) at 75 uM to inhibition rate for VHR (unknown origin) at 75 uM.
For assay [5], the target named is T2, Tyrosine-protein phosphatase non-receptor type 2 (Homo sapiens) (UniProt P17706).
T2 sequence (whole entry): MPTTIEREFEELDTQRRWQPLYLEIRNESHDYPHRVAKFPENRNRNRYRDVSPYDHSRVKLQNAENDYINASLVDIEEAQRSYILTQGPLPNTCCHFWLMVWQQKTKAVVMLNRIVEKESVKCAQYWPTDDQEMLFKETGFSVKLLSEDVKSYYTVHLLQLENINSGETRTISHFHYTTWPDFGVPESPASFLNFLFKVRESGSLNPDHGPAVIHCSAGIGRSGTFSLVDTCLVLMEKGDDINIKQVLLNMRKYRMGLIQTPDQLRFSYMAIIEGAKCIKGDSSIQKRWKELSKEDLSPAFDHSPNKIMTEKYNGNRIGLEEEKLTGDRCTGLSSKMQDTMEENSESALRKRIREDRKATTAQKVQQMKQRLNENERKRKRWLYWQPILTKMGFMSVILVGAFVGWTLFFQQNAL
Kind of assay: Inhibition of TCPTP (unknown origin) assessed as inhibition rate at 75 uM.

For assay [6], the target named is T3, Tyrosine-protein phosphatase non-receptor type 1 (Homo sapiens, UniProt P18031).
T3 sequence (P18031 whole entry): T1 sequence (whole entry)
Nature of the assay: Non-competitive inhibition of PTP1B (unknown origin) assessed as hydrolysis of para-nitrophenylphosphate by Lineweaver-Burk plot. Put shortly:
(§1)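 Kinetic study of PTP1B varying both compound and p-nitrophenylphosphate substrate concentrations. Mode was read from Lineweaver–Burk plots. Slopes from those plots were replotted against compound concentration (secondary plot), and Ki was calculated from that plot.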

Assay [7] has as its target T3, Tyrosine-protein phosphatase non-receptor type 1. Nature of the assay: Inhibition of PTP1B (unknown origin). Put shortly:
(§2)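 PTP1B enzymatic assay with RK-682 as the positive control. For the single-point screen, compounds were tested at a final 100 µM. For dose–response, inhibition was measured over a range of compound concentrations, and IC50 was obtained by regression analysis.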

In assay [8] the target is Dual specificity protein phosphatase 3 (Homo sapiens) (UniProt P51452). Nature of the assay: Inhibition of VHR (unknown origin) assessed as inhibition rate at 75 uM.
For assay [9], the species on record is Homo sapiens. Nature of the assay: Ratio of inhibition rate for PTP1B (unknown origin) at 75 uM to inhibition rate for TCPTP (unknown origin) at 75 uM.
For assay [10], the target named is T4, Tyrosine-protein phosphatase non-receptor type 11 (Homo sapiens) (UniProt Q06124).
T4 sequence (whole entry): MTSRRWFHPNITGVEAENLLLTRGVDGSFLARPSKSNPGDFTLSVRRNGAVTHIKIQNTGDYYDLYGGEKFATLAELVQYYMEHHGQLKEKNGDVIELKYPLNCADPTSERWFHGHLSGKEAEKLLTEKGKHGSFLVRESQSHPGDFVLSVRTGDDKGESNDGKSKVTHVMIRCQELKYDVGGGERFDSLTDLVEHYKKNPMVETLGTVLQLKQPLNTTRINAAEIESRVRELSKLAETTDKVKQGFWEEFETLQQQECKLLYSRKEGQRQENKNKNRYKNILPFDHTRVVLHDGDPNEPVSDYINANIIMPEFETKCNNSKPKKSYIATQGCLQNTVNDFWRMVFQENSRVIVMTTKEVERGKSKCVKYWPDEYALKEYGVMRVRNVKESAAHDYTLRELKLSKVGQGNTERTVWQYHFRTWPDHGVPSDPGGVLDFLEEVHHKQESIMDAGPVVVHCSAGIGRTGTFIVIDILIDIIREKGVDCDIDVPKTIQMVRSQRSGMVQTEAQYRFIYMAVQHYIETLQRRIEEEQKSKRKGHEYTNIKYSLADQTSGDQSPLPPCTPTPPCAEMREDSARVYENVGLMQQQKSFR
Kind of assay: Inhibition of SHP2 (unknown origin) assessed as inhibition rate at 75 uM.

The species entered for assay [11] is Homo sapiens. Kind of assay: Ratio of inhibition rate for PTP1B (unknown origin) at 75 uM to inhibition rate for SHP1 (unknown origin) at 75 uM.
The target of assay [12] is T2, Tyrosine-protein phosphatase non-receptor type 2 (Homo sapiens). Kind of assay: Inhibition of TCPTP (unknown origin) assessed as inhibition rate at 90 uM.
Assay [13] addresses Dual specificity protein phosphatase 3 (Homo sapiens) (UniProt P51452). Nature of the assay: Inhibition of VHR (unknown origin) assessed as inhibition rate at 90 uM.
The target of assay [14] is T1, Tyrosine-protein phosphatase non-receptor type 1 (Homo sapiens). The conditions noted are these: 90 uM.
Assay [15] addresses Tyrosine-protein phosphatase non-receptor type 6 (Homo sapiens) (UniProt P29350). Kind of assay: Inhibition of SHP1 (unknown origin) assessed as inhibition rate at 90 uM.
Assay [16] relates to HepG2. Kind of assay: Induction of Akt phosphorylation in insulin-stimulated human HepG2 cells assessed as pAkt/Akt ratio at 50 uM after 5 mins by western blotting analysis relative to control. Type of assay: functional. Put shortly:
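HepG2 cells were treated with compound at 50 µM, then stimulated with insulin. pAkt was assessed by western blotting at 0 and 5 min after insulin. DMSO served as the negative control and sodium orthovanadate (200 µM) as the positive control. Values are expressed relative to control.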
A general note: In western blotting, separated proteins are transferred to a membrane and probed.

In assay [17] the target is T4, Tyrosine-protein phosphatase non-receptor type 11 (Homo sapiens). Nature of the assay: Inhibition of SHP2 (unknown origin) assessed as inhibition rate at 90 uM.
For assay [18], the species on record is Homo sapiens. Nature of the assay: Ratio of inhibition rate for PTP1B (unknown origin) at 75 uM to inhibition rate for SHP1 (unknown origin) at 100 uM.
Assay [19] deals with T1, Tyrosine-protein phosphatase non-receptor type 1 (Homo sapiens). Kind of assay: Inhibition of PTP1B (unknown origin) assessed as inhibition rate at 100 uM. In a few lines: as §2
For assay [20], the species on record is Homo sapiens. Kind of assay: Ratio of inhibition rate for PTP1B (unknown origin) at 75 uM to inhibition rate for TCPTP (unknown origin) at 100 uM.
Assay [21] concerns the target T4, Tyrosine-protein phosphatase non-receptor type 11 (Homo sapiens). Kind of assay: Inhibition of SHP2 (unknown origin) assessed as inhibition rate at 100 uM.
Assay [22] concerns the target Dual specificity protein phosphatase 3 (Homo sapiens) (UniProt P51452). Kind of assay: Inhibition of VHR (unknown origin) assessed as inhibition rate at 100 uM.
The target in assay [23] is T2, Tyrosine-protein phosphatase non-receptor type 2 (Homo sapiens). Kind of assay: Inhibition of TCPTP (unknown origin) assessed as inhibition rate at 100 uM.
Assay [24] deals with Tyrosine-protein phosphatase non-receptor type 6 (Homo sapiens) (UniProt P29350). Kind of assay: Inhibition of SHP1 (unknown origin) assessed as inhibition rate at 100 uM.
The species entered for assay [25] is Homo sapiens. Nature of the assay: Ratio of inhibition rate for PTP1B (unknown origin) at 75 uM to inhibition rate for SHP2 (unknown origin) at 100 uM.
The species entered for assay [26] is Homo sapiens. Nature of the assay: Ratio of inhibition rate for PTP1B (unknown origin) at 75 uM to inhibition rate for VHR (unknown origin) at 100 uM.
For assay [27], the target named is T3, Tyrosine-protein phosphatase non-receptor type 1. Kind of assay: Competitive inhibition of PTP1B (unknown origin) assessed as hydrolysis of para-nitrophenylphosphate by Lineweaver-Burk plot. Put shortly:
as §1

In general, inhibition refers to how much of the control response was suppressed. The Ki is a dissociation constant, usually derived from enzyme kinetics or from competition with a known ligand. What is called IC50 is the concentration at which inhibition is half-maximal.

The structures appear in SMILES notation.

Dual specificity protein phosphatase 3 (Homo sapiens), sequence (P51452 whole entry, looked up): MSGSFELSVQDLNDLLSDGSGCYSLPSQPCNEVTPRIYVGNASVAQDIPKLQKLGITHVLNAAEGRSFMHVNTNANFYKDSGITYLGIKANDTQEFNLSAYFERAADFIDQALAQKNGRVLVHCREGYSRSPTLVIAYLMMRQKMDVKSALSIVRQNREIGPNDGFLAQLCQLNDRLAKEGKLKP
Tyrosine-protein phosphatase non-receptor type 6 (Homo sapiens), sequence (P29350 whole entry): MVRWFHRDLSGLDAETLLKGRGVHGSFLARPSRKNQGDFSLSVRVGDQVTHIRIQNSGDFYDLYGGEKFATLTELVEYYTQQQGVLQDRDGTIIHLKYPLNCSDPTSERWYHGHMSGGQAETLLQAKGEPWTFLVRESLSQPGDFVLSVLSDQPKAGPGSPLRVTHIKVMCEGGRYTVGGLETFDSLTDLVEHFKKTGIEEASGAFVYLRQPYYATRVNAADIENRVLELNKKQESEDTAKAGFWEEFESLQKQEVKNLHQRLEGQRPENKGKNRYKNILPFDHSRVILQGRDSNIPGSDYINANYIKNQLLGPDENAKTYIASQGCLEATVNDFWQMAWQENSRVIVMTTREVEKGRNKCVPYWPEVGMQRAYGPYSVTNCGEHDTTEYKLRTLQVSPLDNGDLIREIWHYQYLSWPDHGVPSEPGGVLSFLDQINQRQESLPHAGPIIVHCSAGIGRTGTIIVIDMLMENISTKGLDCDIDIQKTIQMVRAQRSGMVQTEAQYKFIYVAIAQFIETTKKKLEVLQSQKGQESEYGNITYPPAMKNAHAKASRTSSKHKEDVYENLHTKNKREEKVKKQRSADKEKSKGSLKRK

On to `Cc1c2n(C)ccc3c-2n(c(=O)c1=O)c1ccccc31`, for which the Ratio in [1] amounted to 3.8; in assay [4], 3.5; in assay [9], 1.9; in assay [11] it was 3.8. For the same compound, the inhibition in assay [2] is 24.4%; in assay [3] it was 92.1%; in [5], 49.7%; in assay [8], 26.5%; in [10], 23.3%. The Ki in assay [6] worked out at 19.9 µM. This compound gave a 50% inhibitory concentration (IC50) in assay [7] of 24.7 µM.

Take `CC(=O)Oc1cc2nccc3c4ccccc4n(c1=O)c23`: in assay [6], the Ki is 18.4 µM. For the same compound, the inhibition in assay [12] was 22.1%; in assay [13], 46%; in assay [14], 90.3%; in assay [15] it was 30.2%; in assay [17], 23%. Moreover, half-maximal inhibition in [7] (IC50) required 28.9 µM. Further, the pAkt/Akt ratio in assay [16] was 2.1.

Consider `COc1ccc2c3ccn(C)c4cc(=O)c(=O)n(c3-4)c2c1`, for which the Ratio came out at 3.3 in assay [18], 6.3 in assay [20], 2.1 in assay [25] and 1.5 in [26]. The inhibition is 93.8% in assay [19]; 44.4% in assay [21]; 61.4% in [22]; 15% in assay [23]; 28.7% in assay [24]. Moreover, in assay [6], the Ki worked out at 12.9 µM. The same compound gave an IC50 in [7] of 19.2 µM. For the same compound, the pAkt/Akt ratio in assay [16] is 1.8.

For `COc1cc2nccc3c4ccccc4n(c1=O)c23` [5-METHOXYCANTHINONE], the Ratio is 5 in [1], 3.3 in assay [4], 1.9 in [9] and 4 in assay [11]. Further, the inhibition in assay [2] came out at 22.8%; in assay [3], 91%; in [5], 48.4%; in [8], 27.5%; in assay [10], 18.3%. In addition, the Ki in assay [6] is 10.3 µM. In assay [7], this compound gave an IC50 of 20.3 µM. In [16], the pAkt/Akt ratio came to 1.3.

Take `Cn1ccc2c3n(c(=O)c(=O)cc1-3)c1ccccc21`: the Ratio turned out to be 5.6 in [1], 4.4 in assay [4], 3.2 in assay [9] and 6.9 in assay [11]. Further, the inhibition was determined as 13.2% in assay [2]; 91.4% in assay [3]; 29% in [5]; 20.6% in [8]; 16.3% in assay [10]. The inhibitory constant (Ki) in [27] came to 7.07 µM. Moreover, the IC50 in assay [7] was 19.8 µM. For the same compound, in [16], the pAkt/Akt ratio is 2.4.

With `CCc1c2n(C)ccc3c-2n(c(=O)c1=O)c1ccccc31`, the Ratio in assay [18] was 4.4; in assay [20], 2.3; in [25], 3.6; in assay [26], 4.6. The inhibition in [19] came out at 91%; in assay [21], 25%; in assay [22], 19.7%; in assay [23], 40%; in [24], 20.6%. For the same compound, the inhibition constant Ki in assay [6] was determined as 20 µM. The same compound registered an IC50 in assay [7] of 27.8 µM. Besides, the pAkt/Akt ratio in assay [16] is 1.2.
